# Activity calls are given as the source filed them. The calls are words filed in the database; no cut-off is given here.
# Columns and labels:
# Bacillus spizizenii [1] = assay: Antibacterial activity against Bacillus subtilis ATCC 6633 assessed as growth inhibition after 48 hrs by two-fold serial dilution assay; format: functional
# How it was run: (§1)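 Twofold serial broth dilution run on compounds giving inhibition zones of 13 mm or more. Organisms pre-grown in suitable broth at 37 °C, 24 h for bacteria and 48 h for fungi. Dilution series 200, 100, 50, 25, 12.5, 6.25. Each 5 mL tube inoculated with 0.1 mL and incubated 37 °C for 48 h. Tubes scored for presence or absence of growth.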
# Candida albicans [2] = assay: Antifungal activity against Candida albicans ATCC 10231 assessed as growth inhibition at 1 mg/mL after 48 hrs by agar-cup diffusion method; format: functional; conditions: ATCC 10231, 48 h, read-out: DIZ
# How it was run: (§2)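 Agar-cup diffusion: 1 mL of 6 h broth culture seeded per 100 mL molten sterile agar at 45 °C and poured into plates. 8 mm cups cut, each filled with 0.1 mL of 1 mg/mL test solution. Incubated 37 °C for 24 h, 48 h for C. albicans. DMSO control per organism. Inhibition zone diameter in mm, mean of three measurements.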
# Staphylococcus aureus [3] = assay: Bactericidal activity against Staphylococcus aureus ATCC 6538 after 18 hrs; format: functional; conditions: ATCC 6538, 18 h
# How it was run: (§3)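 Continuation of the broth-dilution MIC test. A loopful from each tube without visible growth spread on a quarter of a Mueller-Hinton agar plate and incubated 18 h. Lowest concentration giving no growth on subculture taken as the MBC.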
# Escherichia coli [4] = assay: Antibacterial activity against Escherichia coli ATCC 25922 assessed as growth inhibition at 1 mg/mL after 24 hrs by agar-cup diffusion method; format: functional; conditions: ATCC 25922, 24 h, read-out: DIZ; how it was run: as §2
# Aspergillus niger = assay: Antifungal activity against Aspergillus niger assessed as growth inhibition at 1 mg/mL after 24 hrs by agar-cup diffusion method; format: functional, organism-based; how it was run: as §2
# Staphylococcus aureus [5] = assay: Antibacterial activity against Staphylococcus aureus ATCC 6538 assessed as growth inhibition at 1 mg/mL after 24 hrs by agar-cup diffusion method; format: functional; conditions: ATCC 6538, 24 h, read-out: DIZ; how it was run: as §2
# Staphylococcus aureus [6] = assay: Antibacterial activity against Staphylococcus aureus ATCC 6538 assessed as growth inhibition after 48 hrs by two-fold serial dilution assay; format: functional; how it was run: as §1
# Pseudomonas aeruginosa [7] = assay: Antibacterial activity against Pseudomonas aeruginosa ATCC 27853 assessed as growth inhibition at 1 mg/mL after 24 hrs by agar-cup diffusion method; format: functional; conditions: ATCC 27853, 24 h, read-out: DIZ; how it was run: as §2
# Escherichia coli [8] = assay: Bactericidal activity against Escherichia coli ATCC 25922 after 18 hrs; format: functional; conditions: ATCC 25922, 18 h; how it was run: as §3
# Bacillus spizizenii [9] = assay: Antibacterial activity against Bacillus subtilis ATCC 6633 assessed as growth inhibition at 1 mg/mL after 24 hrs by agar-cup diffusion method; format: functional; conditions: ATCC 6633, 24 h, read-out: DIZ; how it was run: as §2
# Escherichia coli [10] = assay: Antibacterial activity against Escherichia coli ATCC 25922 assessed as growth inhibition after 48 hrs by two-fold serial dilution assay; format: functional; how it was run: as §1
# Bacillus spizizenii [11] = assay: Bactericidal activity against Bacillus subtilis ATCC 6633 after 18 hrs; format: functional; conditions: ATCC 6633, 18 h; how it was run: as §3
# Candida albicans [12] = assay: Antifungal activity against Candida albicans ATCC 10231 assessed as growth inhibition after 48 hrs by two-fold serial dilution assay; format: functional; conditions: ATCC 10231, 48 h; how it was run: as §1
# Pseudomonas aeruginosa [13] = assay: Bactericidal activity against Pseudomonas aeruginosa ATCC 27853 after 18 hrs; format: functional; conditions: ATCC 27853, 18 h; how it was run: as §3
# Pseudomonas aeruginosa [14] = assay: Antibacterial activity against Pseudomonas aeruginosa ATCC 27853 assessed as growth inhibition after 48 hrs by two-fold serial dilution assay; format: functional; how it was run: as §1
Compound,"MIC (Bacillus spizizenii [1]; ATCC 6633, 48 h) [µg/mL]",zone of inhibition at 1000 µg/mL (Candida albicans [2]) [mm],MBC (Staphylococcus aureus [3]) [µg/mL],zone of inhibition at 1000 µg/mL (Escherichia coli [4]) [mm],growth inhibition (GI) (Aspergillus niger),zone of inhibition at 1000 µg/mL (Staphylococcus aureus [5]) [mm],"MIC (Staphylococcus aureus [6]; ATCC 6538, 48 h) [µg/mL]",zone of inhibition at 1000 µg/mL (Pseudomonas aeruginosa [7]) [mm],MBC (Escherichia coli [8]) [µg/mL],zone of inhibition at 1000 µg/mL (Bacillus spizizenii [9]) [mm],"MIC (Escherichia coli [10]; ATCC 25922, 48 h) [µg/mL]",MBC (Bacillus spizizenii [11]) [µg/mL],MIC (Candida albicans [12]) [µg/mL],MBC (Pseudomonas aeruginosa [13]) [µg/mL],"MIC (Pseudomonas aeruginosa [14]; ATCC 27853, 48 h) [µg/mL]",MIC (Bacillus spizizenii [1]) [µg/mL],MIC (Staphylococcus aureus [6]) [µg/mL],MIC (Escherichia coli [10]) [µg/mL],MIC (Pseudomonas aeruginosa [14]) [µg/mL]
CCOC(=O)c1sc(/N=C/c2cccs2)nc1C,100,> 13,200,> 13,inactive,> 13,100,> 13,100,> 13,50,200,,,,,,,
Clc1ccccc1C(c1ccccc1)(c1ccccc1)n1ccnc1 [CLOTRIMAZOLE],,,,,,,,,,,,,6.25,,,,,,
Cc1nc(NC(=S)NC2CCCCC2)sc1C(=O)NN,100,> 13,100,> 13,inactive,> 13,100,> 13,100,> 13,50,100,,200,100,,,,
CCOC(=O)c1sc(NC=O)nc1C,100,> 13,200,> 13,inactive,> 13,100,> 13,,> 13,,200,,,,,,,
Cc1nc(NC(=S)Nc2ccccc2)sc1C(=O)NN,100,> 13,100,> 13,inactive,> 13,50,> 13,100,> 13,100,200,,,,,,,
C[C@@H]1[C@H](O)[C@@H](C)/C=C/C=C/C=C/C=C/C=C/C=C/C=C/[C@H](O[C@@H]2O[C@H](C)[C@@H](O)[C@H](N)[C@@H]2O)C[C@@H]2O[C@](O)(C[C@@H](O)C[C@@H](O)[C@H](O)CC[C@@H](O)C[C@@H](O)CC(=O)O[C@H]1C)C[C@H](O)[C@H]2C(=O)O [AMPHOTERICIN B],,,,,,,,,,,,,1.56,,,,,,
GENTAMICIN,,,,,,,,,,,,,,,,12.5,3.12,3.12,12.5
CCOC(=O)c1sc(NC(=S)Nc2ccc(C)cc2)nc1C,100,> 13,50,> 13,inactive,> 13,50,> 13,100,> 13,50,100,,200,100,,,,
CC1(C)S[C@@H]2[C@H](NC(=O)[C@H](N)c3ccccc3)C(=O)N2[C@H]1C(=O)O.O.O.O [AMPICILLIN TRIHYDRATE],12.5,,,,,,6.25,,,,6.25,,,,12.5,,,,
CCOC(=O)c1sc(NC(=S)NC2CCCCC2)nc1C,100,> 13,100,> 13,inactive,> 13,50,> 13,100,> 13,50,200,,,,,,,
CCOC(=O)c1sc(/N=C/c2ccco2)nc1C,100,> 13,100,> 13,inactive,> 13,50,> 13,50,> 13,25,200,,,,,,,
